Bioassay records as filed in PubChem BioAssay.
Most compounds without a hit are left out; they make up all but 1.9% or so of the library.
M4 antag: blocks acetylcholine activation of human M4 receptor; P08173; CHO-hM4 cells, ACh EC80, Fluo-8 calcium fluorescence; 360,000 tested, 0.73% active; inhibition, % at 3 µM;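 active means inhibition above its plate's cutoff, the mean inhibition of sample wells plus 3 SD, cut at about 27% in these data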;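 further: 0% = acetylcholine EC80 with DMSO and 100% = DMSO without agonist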
CHRM5 agonist: agonists of human muscarinic M5 receptor (CHRM5). P08912. CHO-K1 hM5 cells, Fluo-8 calcium fluorescence; 0% DMSO wells, 100% maximal acetylcholine response. activation, % at 3 µM. 360,000 tested, 0.19% active. AID 624037;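 active means activation above the run's mean over test compounds plus 3 SD, cut at about 23% in these data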;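 further: signal is peak over basal fluorescence ratio across the kinetic read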
Target sequence (P08912 whole entry, looked up): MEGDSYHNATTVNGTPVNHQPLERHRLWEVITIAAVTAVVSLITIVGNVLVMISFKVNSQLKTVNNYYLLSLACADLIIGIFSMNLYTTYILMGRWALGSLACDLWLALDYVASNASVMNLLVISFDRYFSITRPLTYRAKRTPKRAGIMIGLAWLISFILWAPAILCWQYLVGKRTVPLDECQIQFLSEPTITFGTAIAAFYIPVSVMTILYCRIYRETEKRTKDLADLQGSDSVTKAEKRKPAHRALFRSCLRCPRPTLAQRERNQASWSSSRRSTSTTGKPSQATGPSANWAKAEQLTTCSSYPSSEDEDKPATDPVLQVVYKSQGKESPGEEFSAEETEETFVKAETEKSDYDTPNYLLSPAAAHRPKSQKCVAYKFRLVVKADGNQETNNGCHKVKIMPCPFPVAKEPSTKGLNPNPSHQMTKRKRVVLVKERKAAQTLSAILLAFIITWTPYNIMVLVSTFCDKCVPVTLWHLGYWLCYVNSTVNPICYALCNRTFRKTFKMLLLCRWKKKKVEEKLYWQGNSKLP
CHRM5 PAM: potentiates acetylcholine response at human M5 receptor; CHO-K1 hM5, Fluo-8 calcium, ACh EC20 PAM; 0% = ACh EC20, 100% = ACh EC100; activation, % at 3 µM; 360,000 tested, 0.3% active;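 active means activation above the run cutoff, the mean activation of all test compounds plus 3 SD, cut at about 18% in these data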
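System: CHO-K1 hM5 cells. Reagent: acetylcholine, EC20 level. Compound dosing: single dose, 3 µM nominal final test concentration. Timing: Post-acetylcholine fluorescence recording 140 s. Detection: Fluo-8 calcium fluorescence. Read-out: % activation, ACh-normalized. Benchmarks: ACh EC20 and EC100 wells. Repeats: singlicate, one well per test compound.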
M4 ag: agonists of human muscarinic M4 receptor (CHRM4) | P08173 | CHO-K1 hM4/Gqi5, Fluo-8 calcium fluorescence; vehicle 0%, full acetylcholine response 100% | activation, % at 3 µM | 360,000 tested, 0.14% active | AID 624127;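 active means activation above the run mean over all test wells plus 3 SD, cut at about 32% in these data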;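 further: peak over basal fluorescence ratio per well then scaled between controls; 0% = DMSO wells and 100% = acetylcholine at EC100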
CHRM5 antagonist: blocks acetylcholine activation of human M5 receptor. P08912. CHO-hM5 cells, Fluo-8 calcium fluorescence, ACh EC80. inhibition, % at 3 µM. 360,000 tested, 0.59% active. AID 624040;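 active means inhibition above a per-plate cutoff, the mean of that plate's test compounds plus 3 SD, cut at about 27% in these data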;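 further: 0% = acetylcholine EC80 with DMSO and 100% = DMSO without agonist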
M4 PAM: potentiates acetylcholine response at human M4 receptor. P08173. CHO-K1 hM4/Gqi5, Fluo-8 calcium fluorescence, ACh EC20; 0% = ACh EC20, 100% = maximal ACh. activation, % at 3 µM. 360,000 tested, 0.4% active;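 active means activation above its plate's cutoff, the mean activation of sample wells plus 3 SD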
Starred values were filed as active, the others as inactive; ! = not active in a repeat.

SMILES	M4 antag	CHRM5 agonist	CHRM5 PAM	M4 ag	CHRM5 antagonist	M4 PAM
CCOC(=O)c1c(NC(=O)CSc2nnc(-c3cccnc3)n2Cc2ccco2)sc(C)c1C	4	-10	19*	-1	-10	8
O=C(Cc1ccc(NC2=NC3CS(=O)(=O)CC3S2)cc1)NCc1ccccc1Cl (stereo unspecified)	-29	0	2	0	-7	16*
Cc1cccc2cc(-c3ccccc3)c(-c3ccccc3)c[n+]12	38*	-6	-14	0	12	-34
CCC(O)C1CCN(C(=O)c2cc(COc3ccc(F)cc3F)on2)CC1 (stereo unspecified)	2	-2	-4	4	10	12
COc1ccc(SC[C@H](Cc2ccccc2)N2CC[C@@H](C(C)(C)C)CCC2=O)cc1	-5	-3	-4	6	6	8
CC1=NNC(=O)/C1=C\c1cn(-c2ccccc2)nc1-c1cccs1	60*	24*	10	14	10	-19
CCCCOC(=O)/C=C/c1c(C)[nH]c(=O)[nH]c1=O	-3	-4	8	1	4	22*
NC(=O)c1ccc[n+]([C@H]2O[C@@H](COP(=O)([O-])OP(=O)(O)OC[C@H]3O[C@@H](n4cnc5c(N)ncnc54)[C@H](O)[C@@H]3O)[C@H](O)[C@@H]2O)c1	0	25*	-7	80*	0	-2
COc1ccc(OC)c(S(=O)(=O)N2CCN(c3ccccc3OC)CC2)c1	-10	-2	-4	2	-4	-1
Nc1cccc(N2C(=O)c3cccc4c(N)ccc(c34)C2=O)c1	4	21	-11	39*	8	-12
CC(=O)SC1CC(=O)N(c2c(C)cccc2C)C1=O (stereo unspecified)	4	5	21*	0	0	1
CCOC(=O)c1cc(C)n(CCc2ccccc2)c1C	-6	-6	6	-2	-7	-2
N#Cc1c(Cc2cccc3ccccc23)nn(CCO)c1N	3	1	7	1	6	25*
CCC(C)NC(=O)C1CCN(S(=O)(=O)c2cc([N+](=O)[O-])ccc2Cl)CC1 (stereo unspecified)	-8	0	-7	2	10	-7
c1ccc(CN2CCN(C3CCCSc4ccccc43)CC2)cc1 (stereo unspecified)	35*	-19	5	1	-4	-13
NC(Cc1ccccc1)c1csc(NC(=O)Nc2ccccc2Oc2ccccc2)n1 (stereo unspecified)	15	1	-4	11	6	-6
COc1ccc(Nc2nc(Nc3ccc(OC)cc3)nc(-n3[nH]c(=O)c(C)c3C)n2)cc1	28*	-3	-17	10	31*	-9
CCCCc1ccc(S(=O)(=O)NC2CCS(=O)(=O)C2)cc1 (stereo unspecified)	1	8	21*	10	23	-6
CSCCC(NC(=O)c1cccc(C)c1)C(=O)Nc1sccc1C(N)=O (stereo unspecified)	2	-1	-1	5	11	-8
COc1ccc(-c2nc(N3CCCCCC3)sc2C(=O)c2ccccc2)cc1	33*	-3	-8	13	5	-12
FC(F)Oc1ccc(NC(=S)NCc2ccccc2)cc1Cl	12	4	-16	13	33*	-19
CCOC(=O)C1CCN(c2ncnc3c2cnn3-c2ccc(Cl)cc2)CC1	-3	0	19*	1	-14	4
CCN1CCN(c2ccc(NC(=O)c3cc4ccccc4cc3OC)cc2C)CC1	19	-9	-42	7	56*	-13
CC(=O)c1cccc(NC(=O)Nc2ccc3c(c2)N(C)C(=O)CS3)c1	22	8	-16	26	30*	-24
O=C(NCC1CCN(Cc2ccc(F)cc2)CC1)C1CCCN(c2ncnc3c2nc2n3CCCCC2)C1 (stereo unspecified)	36*	-9	-2	0	1	-11
SMILES	M4 antag	CHRM5 agonist	CHRM5 PAM	M4 ag	CHRM5 antagonist	M4 PAM
CC(C)C[C@H]1CN(CCCC[C@H]2CNC(=O)C(=O)N2CCc2ccccc2)C(=O)C(=O)N1CC1CCCCC1	3	-2	-2	-1	8	0
CSc1ccc2c(c1)C(N1CCN(C)CC1)Cc1ccc(F)cc1S2 (stereo unspecified)	43*	-16	-30	29	29*	-16
CC(=O)N1c2ccc(S(=O)(=O)N3CCC(C(=O)N4CCN(c5cc(Cl)ccc5C)CC4)CC3)cc2CC1C (stereo unspecified)	36*	5	-17	21	28*	-18
CC1CN(C(=S)NC2CCCC2)CC(C)O1 (stereo unspecified)	3	-3	1	0	10	14
O=C(NCc1ccccc1)C1c2ccccc2OCC(=O)N1Cc1cccnc1 (stereo unspecified)	-3	3	3	0	4	10
Cc1ccc(S(=O)(=O)NC(=O)NCCCCNC(=O)NS(=O)(=O)c2ccc(C)cc2)cc1	7	6	21*	1	-18	10
O=c1[nH]cnc2c1C(c1ccccc1[N+](=O)[O-])c1c(nc[nH]c1=O)O2	0	0	21*	1	-13	13
COC(=O)c1cc(Br)c(=O)n(-c2nccs2)c1	-15	-1	5	1	-12	28*
Cc1ccccc1COc1cccn2c(N(C)C(=O)CCC3CCCC3)c(C)nc12	8	-1	0	13	-4	-13
Cc1ccc(CN2C3CCCC2CC(NC(=O)c2ccc(F)cc2)C3)cc1 (stereo unspecified)	13	-20	-2	1	-11	-10
CCN(CC)C(=O)Cn1cc(C(=O)C(=O)N(C)C2CCN(C)CC2)c2ccccc21	-4	-4	2	0	6	17*
C=CCN(CC(=O)NC1CCCC1)C(=O)C(=O)Nc1ccc2c(c1)OCCO2	-5	-1	1	3	9	-2
CCCCC1Cc2[nH]c(=S)[nH]c(=O)c2C(c2ccc(Cl)cc2)O1 (stereo unspecified)	-6	5	-3	2	8	0
CC(C)(C)C1CCC(CN2CCC(CN3C(=O)C(=O)NC[C@@H]3Cc3ccccc3)CC2)CC1 (stereo partly specified)	9	-3	-8	0	16	-10
Cn1c(SCC(=O)NC2CCCC2)nnc1-c1ccncc1	-2	-1	-10	0	-11	2
CCOc1cc(-c2noc(N)c2C#N)cc(OCC)c1OCC	-4	-4	-3	0	-1	4
COc1cc(/C=C/C(=O)O)ccc1O	-3	4	-2	1	0	-1
Brc1ccc(C2=CC(c3cccs3)n3ncnc3N2)cc1 (stereo unspecified)	4	27*	-21	37*	14	-29
CN(C)CC/C=C1/c2ccccc2COc2ccc(CC(=O)O)cc21	4	-2	-11	0	7	-3
O=C1C=CN2CCCCC2CC1 (stereo unspecified)	9	-2	-2	1	8	-10
O=C(Nc1ccc2c(c1)OCCO2)C1c2ccccc2OCC(=O)N1Cc1ccccc1 (stereo unspecified)	-5	-2	0	1	3	13
Cc1nn(CC(=O)NCCCN2CCC(Cc3ccccc3)CC2)c(=O)c2cc(-c3ccccc3)nn12	17	-6	-5	10	7	-14
COc1ccc(CCNC(=O)c2ccc(CN3CCC(Cc4ccccc4)CC3)cc2)cc1	-5	-7	-8	4	5	-10
